Results: ChEMBL document CHEMBL3864180, “Buried Hydrogen Bond Interactions Contribute to the High Potency of Complement Factor D Inhibitors” (ACS Med Chem Lett, 2016)

Legend:
Complement factor D [1] = target: T1, Complement factor D (Homo sapiens, UniProt P00746); experiment: Binding affinity to recombinant human C-terminal 6His-tagged/biotinylated complement factor D (26 to 253 residues) expressed in Sf9 insect cells assessed as association constant measured after 300 to 900 secs by biolayer interferometry method
T1 sequence (P00746 whole entry, the tested form may be a part): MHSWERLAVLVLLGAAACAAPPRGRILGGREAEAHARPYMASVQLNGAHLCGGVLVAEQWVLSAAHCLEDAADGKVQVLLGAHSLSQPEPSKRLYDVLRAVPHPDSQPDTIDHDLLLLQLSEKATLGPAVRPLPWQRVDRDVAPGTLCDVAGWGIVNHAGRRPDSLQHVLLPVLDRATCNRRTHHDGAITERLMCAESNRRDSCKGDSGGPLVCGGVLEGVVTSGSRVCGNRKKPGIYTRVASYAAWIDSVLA

Complement factor D [2] = target: T1, Complement factor D; experiment: Binding affinity to recombinant human C-terminal 6His-tagged/biotinylated complement factor D (26 to 253 residues) expressed in Sf9 insect cells assessed as dissociation constant measured after 300 to 1800 secs by biolayer interferometry method
Complement factor D [3] = target: T1, Complement factor D; experiment: Competitive inhibition of human complement factor D preincubated for 1 hr followed by addition of Z-Lys-thiobenzyl ester as substrate measured over 50 mins at 1 min interval
Summary of the method: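 Enzyme was factor D purified from normal human serum. Substrate Z-Lys-thiobenzyl ester (Z-Lys-Sbzl), read by absorbance. IC50 is the average of at least two independent triplicate experiments.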

Complement factor D [4] = target: T1, Complement factor D; experiment: Binding affinity to recombinant human C-terminal 6His-tagged/biotinylated complement factor D (26 to 253 residues) expressed in Sf9 insect cells by biolayer interferometry method
Summary of the method: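 Biotinylated recombinant human factor D expressed in Sf9 insect cells; direct binding read by bio-layer interferometry. Kd taken from the mean of two independent experiments, with standard deviations.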

Complement factor D [5] = target: T1, Complement factor D; experiment: Binding affinity to complement factor D (unknown origin)
Complement factor D [6] = target: T1, Complement factor D; experiment: Inhibition of recombinant human C-terminal 6His-tagged complement factor D (26 to 253 residues) expressed in Sf9 insect cells preincubated for 1 hr followed by addition of Z-Lys-thiobenzyl ester as substrate measured over 50 mins at 1 min interval
Summary of the method: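 Enzyme was recombinant human factor D expressed in Sf9 insect cells. Substrate Z-Lys-thiobenzyl ester, read by absorbance. OD was converted to product concentration with an extinction coefficient of 13260 M-1cm-1 and a 0.29 cm path correction.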

Structure (SMILES) | K (Complement factor D [1]) | K (Complement factor D [2]) | IC50 (Complement factor D [3]) | Kd (Complement factor D [4]) | IC50 (Complement factor D [5]) | IC50 (Complement factor D [6])
O=C(Nc1cccc(Br)n1)[C@@H]1SCCN1C(=O)Cn1ncc2ccccc21 | 132000 M⁻¹ s⁻¹ | 0.292 s⁻¹ | – | – | – | –
NC(=O)c1nn(CC(=O)N2[C@@H]3C[C@@H]3C[C@H]2C(=O)Nc2cccc(Br)n2)c2ncccc12 | 212000 M⁻¹ s⁻¹ | 0.00361 s⁻¹ | 31.9 nM | 17 nM | – | –
O=C(Nc1cccc(Br)n1)[C@@H]1C[C@H]2C[C@H]2N1C(=O)Cn1ncc2ccccc21 | 15800 M⁻¹ s⁻¹ | 0.189 s⁻¹ | – | – | – | –
N=C(N)c1cc2ccc(OC(=O)c3cccs3)cc2s1 | – | – | – | – | 98 nM | –
O=c1[nH]c2ccccc2c(=O)o1 | – | – | – | – | 2900 nM | –
NC(=O)c1nn(CC(=O)N2CCS[C@H]2C(=O)Nc2cccc(Br)n2)c2ncccc12 | 173000 M⁻¹ s⁻¹ | 0.00327 s⁻¹ | 27.3 nM | 18.9 nM | – | 19 nM
